The species entered for series [1] is Gallus gallus. The experiment in a line: Compound dose that inhibits transformation of chick embryo fibroblasts by Rous sarcoma virus, after 15 hr of incubation was determined in vitro. Compound dose that causes 50 % inhibition was reported. The series is classed as functional. Particulars: read-out: ID50 (the source's name). The method in brief: (§1)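 Focus-formation assay with Rous sarcoma virus Schmidt-Ruppin subgroup D on confluent secondary chicken fibroblast monolayers (5 × 10^5 cells/plate). Compounds in DMSO (final <1%) were serially diluted from 10^-2 to 10^-5 M solutions before addition. Infection was ~150–200 focus-forming units per dish for 15 h at 37 °C. A 0.9% agar overlay held the same compound dilutions and was re-fed at day 3. Foci were scored 7–10 days post-infection, with virus-only and drug-only controls.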

For series [2], the system named is L1210. Kind of series: Activity against cultured L1210 leukemic cells was determined in vitro, after 48 hr of incubation. Compound dose that causes 50 % inhibition was reported. The series is classed as functional. Particulars: Mus musculus, L1210, 48 h; read-out: ID50 (the source's name). The method in brief:
(§2)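 L1210 cells in RPMI with 10% fetal calf serum, amino acids, vitamins and penicillin-streptomycin, seeded at 4.0–6.0 × 10^4 cells/mL in duplicate per concentration. At least six concentrations in 1:5 dilutions; 24–48 h humidified incubation under 5% CO2. Cells were counted with a Coulter counter, with untreated and Me2SO controls. ID values were derived by a previously described method.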

The species named for series [3] is Gallus gallus. Kind of series: Compound dose that inhibits transformation of chick embryo fibroblasts by Rous sarcoma virus, after 15 hr of incubation was determined in vitro. Compound dose that causes 84 % inhibition was reported. The series is classed as functional. The method in brief:
as §1

For series [4], the system named is L1210. Kind of series: Activity against cultured L1210 leukemic cells was determined in vitro, after 48 h of incubation. Compound dose that causes 16 % inhibition was reported. The series is classed as functional, Mus musculus. The method in brief: as §2
For series [5], the species on record is Gallus gallus. Kind of series: Compound dose that inhibits transformation of chick embryo fibroblasts by Rous sarcoma virus, after 15 hr of incubation was determined in vitro. Compound dose that causes 16 % inhibition was reported. The series is classed as functional. The method in brief: as §1
In series [6] the test system is L1210. The experiment in a line: Activity against cultured L1210 leukemic cells was determined in vitro, after 48 hr of incubation. Compound dose that causes 84 % inhibition was reported. The series is classed as functional, Mus musculus. The method in brief:
as §2

Series [7] relates to Moloney murine sarcoma virus. The experiment in a line: Compound was tested for 50% inhibitory dose against Moloney sarcoma virus. Type of series: functional. Particulars: read-out: ID50 (the source's name).
Series [8] can be described thus: Compound dose that causes lethality by 50 %, was tested in mice. Type of series: ADME, organism-based. Particulars: mouse, in vivo. The method in brief: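 C57 Bl/6J mice, six per dose level. Drug was ground with an equal weight of acacia and suspended in saline, then dosed intraperitoneally by body weight.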

≈ marks a conversion by molar mass, not a printed value.

For `N/C(=N\O)N/N=C/C1CCCCC1`, the IC50 in the series filed under Gallus gallus [1] was 23.4 µM; in the series with L1210 [2], 21.2 µM. Further, the ID84 in the series listed under Gallus gallus [3] was 60.4 µM; in the series on L1210 [6], 48.4 µM. The ID16 in the series on L1210 [4] amounted to 9.34 µM; in the series listed under Gallus gallus [5] it was 9.11 µM.

For `NC(=O)NO` [HYDROXYUREA], in the series with L1210 [2], the IC50 worked out at 60.6 µM. The same compound had an ID16 in the series on L1210 [4] of 1.99 µM. For the same compound, the ID84 in the series with L1210 [6] is 181 µM.

Consider `NC(/N=N/c1c(O)[nH]c2ccc(F)cc12)=N\O`, for which the IC50 in the series filed under Gallus gallus [1] was 18.3 µM; with L1210 [2], 48.4 µM. Also, the ID84 in the series filed under Gallus gallus [3] was 62.25 µM; in the series on L1210 [6] it was 132 µM. Besides, the values for the ID16 in the series with L1210 [4] and in the series filed under Gallus gallus [5] were 17.8 µM and 5.36 µM, respectively.

For the compound `N/C(=N\O)N/N=C/c1cccc(C(F)(F)F)c1`, the values for the IC50 in the series filed under Gallus gallus [1] and with L1210 [2] were 18.2 µM and 15.1 µM, respectively. In addition, the ID84 was 40.61 µM in the series listed under Gallus gallus [3] and 96.4 µM in the series on L1210 [6]. Moreover, the values for the ID16 in the series on L1210 [4] and in the series filed under Gallus gallus [5] were 2.35 µM and 8.19 µM, respectively.

Take `N=C(NN)NO`: the IC50 in the series filed under Gallus gallus [1] was 195 µM; in the series on L1210 [2], 126 µM. Also, the ID84 came to 2438 µM in the series filed under Gallus gallus [3] and 311 µM in the series on L1210 [6]. Besides, the ID16 was determined as 57.1 µM in the series on L1210 [4] and 15.63 µM in the series filed under Gallus gallus [5].

Turning to `N=C(N)NO.O=S(=O)(O)O` [HYDROXYGUANIDINE SULFATE], the IC50 in the series listed under Gallus gallus [1] is 374 µM; in the series on L1210 [2], 59.5 µM. For the same compound, the ID84 in the series filed under Gallus gallus [3] amounted to 725.8 µM; in the series with L1210 [6], 370 µM. The figures for the ID16 with L1210 [4] and in the series listed under Gallus gallus [5] were 95.8 µM and 192.7 µM, respectively.

On to `CCCCCCOc1cccc(/C=N/N=C(\N)NO)c1`, for which the IC50 worked out at 8.02 µM in the series filed under Gallus gallus [1] and 7.8 µM in the series on L1210 [2]. Further, the ID84 in the series filed under Gallus gallus [3] was found to be 54.56 µM; in the series on L1210 [6] it was 20.6 µM. For the same compound, the values for the ID16 with L1210 [4] and in the series filed under Gallus gallus [5] were 2.96 µM and 1.18 µM, respectively.

Consider `CCCCOc1cccc(/C=N/N=C(\N)NO)c1`, for which the IC50 amounted to 10.2 µM in the series filed under Gallus gallus [1] and 8.54 µM in the series on L1210 [2]. For the same compound, the ID84 is 38.96 µM in the series listed under Gallus gallus [3] and 24.3 µM in the series on L1210 [6]. The ID16 in the series on L1210 [4] worked out at 3 µM; in the series filed under Gallus gallus [5], 2.66 µM.

As to `Cc1ccsc1/C=N/N=C(/N)NO`, the IC50 was 18.5 µM in the series filed under Gallus gallus [1] and 33.2 µM with L1210 [2]. Further, the ID84 in the series listed under Gallus gallus [3] was found to be 57.9 µM; in the series with L1210 [6], 65.3 µM. Also, the figures for the ID16 in the series on L1210 [4] and in the series listed under Gallus gallus [5] were 16.89 µM and 5.89 µM, respectively.

On to `N=C(N)NO` [HYDROXYGUANIDINE], for which the IC50 in series [7] turned out to be 2 µg/mL (≈ 26.6 µM).

`N/C(=N/N=C/c1ccccn1)NO`: the values for the IC50 in the series listed under Gallus gallus [1] and in the series with L1210 [2] were 2.76 µM and 10.9 µM, respectively. Besides, the ID84 came to 7.55 µM in the series filed under Gallus gallus [3] and 27 µM in the series with L1210 [6]. In addition, the ID16 was determined as 4.4 µM in the series with L1210 [4] and 1.01 µM in the series listed under Gallus gallus [5]. Further, the LD50 in series [8] stood at 315 mg/kg.

Take `N/C(=N\O)N/N=C/c1cccc(I)c1`: the IC50 in the series filed under Gallus gallus [1] amounted to 3.45 µM; in the series with L1210 [2], 12.5 µM. For the same compound, the ID84 in the series listed under Gallus gallus [3] came out at 13.33 µM; in the series with L1210 [6], 38.5 µM. The ID16 with L1210 [4] was determined as 4.07 µM; in the series listed under Gallus gallus [5], 0.9 µM. Moreover, the LD50 in series [8] came to 190 mg/kg.

`COc1cccc(/C=N/NC(=N)NO)c1`: the IC50 in the series listed under Gallus gallus [1] was found to be 17.8 µM; in the series on L1210 [2] it was 16 µM. Moreover, the ID84 in the series listed under Gallus gallus [3] amounted to 44.06 µM; in the series with L1210 [6], 60.9 µM. For the same compound, the ID16 in the series on L1210 [4] was found to be 4.2 µM; in the series listed under Gallus gallus [5] it was 7.15 µM.

Consider `N/C(=N\O)N/N=C/c1cccs1`, for which the IC50 in the series filed under Gallus gallus [1] turned out to be 11.8 µM; in the series on L1210 [2] it was 34.1 µM. Moreover, the figures for the ID84 in the series filed under Gallus gallus [3] and in the series with L1210 [6] were 38.04 µM and 143 µM, respectively. The ID16 came out at 81.7 µM in the series on L1210 [4] and 3.64 µM in the series listed under Gallus gallus [5].

For `Cc1cccc(/C=N/N=C(\N)NO)n1`, the figures for the IC50 in the series listed under Gallus gallus [1] and in the series on L1210 [2] were 114 µM and 42.1 µM, respectively. Besides, the ID84 in the series listed under Gallus gallus [3] was 361.3 µM; in the series with L1210 [6], 89.6 µM. Also, the ID16 with L1210 [4] worked out at 19.76 µM; in the series filed under Gallus gallus [5], 36 µM.

In general, LD50 refers to the dose at which mortality reaches 50%. The low end stands for a more toxic substance, the high end for a less toxic substance.
